Data as given in the RNAGym collection of RNA variant scans (doi:10.1126/science.aae0568).
Variants at the floor of the assay were thinned out.

B1: tRNA (parent)
chain: GUUCCGUUGGCGUAAUGGUAACGCGUCUCCCUCCUAAGGAGAAGACUGCGGGUUCGAGUCCCGUACGGAACG

Variants of: B1
Assay: yeast fitness relative to wild type (ratio to wild type); higher = fitter; tRNA-Arg(CCU), competitive growth, 37 C, YPD
Summary of the method: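 Genotype frequency changes were the basis for Darwinian fitness relative to wild type. The frequencies came from 100-nucleotide paired-end sequencing of gene amplicons from the start population and each end population of pooled yeast strains with tRNA-Arg(CCU) gene variants at the native locus. Competition ran in YPD at 37°C for 24 hours in six replicates, genotypes needed ≥ 100 starting reads, and estimates < 0.5 were set to 0.5.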

Variant	yeast fitness
U8G G48A C49G	≤ 0.5
U8G G51A A65U	≤ 0.5
U8C U16A A21G	≤ 0.5
U8C C29A U54A	≤ 0.5
U8C C24U A42U G52C	≤ 0.5
U8G C49U C55U	0.549
G9A C24G C34G C55A A65G	≤ 0.5
U8C A45C	0.802
U8C G18C	0.684
U8C U47C U59A A70G	≤ 0.5
U8C G12A G48C	0.675
U8C A15G U16A C46U U54C	0.601
U8C G12A A65G	0.615
U8C A21U	0.802
G9A C34U C46A C62U	0.546
G9A C11A A20U C61U	0.559
U8A G9C U54A	≤ 0.5
U8C C61A	0.763
U8C C61U	0.942
U8C C22U G23C C33G C49U	≤ 0.5
U8C U19C G23C U53C	≤ 0.5
G9A C27G C34A C46G C55A	0.508
U8A C66A	0.568
U8A G44A G67C	≤ 0.5

Variant	yeast fitness
U8C A14G G56C	≤ 0.5
U8C U26A A43U A70U	0.675
U8C A70G	0.971
G9A A14G C60U C62U	≤ 0.5
G9A C24G G39C G56C	≤ 0.5
G9A C29U U59A	0.561
U8A U26C G52C	≤ 0.5
U8A G10A G58C A69U	≤ 0.5
U8A G12A C62U	≤ 0.5
U8G C34U A40G C46A	≤ 0.5
G9A A45G G50C A69C	≤ 0.5
U8A G18A C30A U32A U35G C66U A69U	≤ 0.5
G9A C11U C27U A36G	≤ 0.5
U8C U16A U19A C22U U28C	≤ 0.5
G9A C22G A45G	0.588
U8C G9A A20C A70U	≤ 0.5
G9A C27A	0.955
G9A C24G A40C	≤ 0.5
G9A C11G U19C A20G G56A C60G	≤ 0.5
U8A U19C C31A U35G A43G U47C G52C G67A	0.575
G9A C24G A37C A70U	≤ 0.5
U8A G9A A36C C61G G67C	0.797
G9A A14G A20C A42C	≤ 0.5
U8C A36G G39C C49U U54G	≤ 0.5

Variant	yeast fitness
G9A C11U C61A	0.56
U8C G25C G38C C49U A57U C66A	≤ 0.5
U8G A57C	≤ 0.5
G9A A36U G39A G67A	≤ 0.5
U8G A20U G44C	0.558
U8A U19C G48C U59A C61U C66U	≤ 0.5
G9A C29G G63A	0.525
U8C U13G C22U C49U A65U	≤ 0.5
G9A A14U C46G C55U A69C	≤ 0.5
U8A C34U C55G	≤ 0.5
G9A A20C	0.871
U8C C11U C24G A45C	0.629
U8C G25C C31U A69C	≤ 0.5
G9A C22A C60A	0.705
G9A C11U C66U	0.779
G9A C31G	0.819
U8G G10C A20G G58A	≤ 0.5
G9A C22G U28A C31G C55A G68C	≤ 0.5
U8A C34G A65U C66A	≤ 0.5
U8C G10A G51A G58A	≤ 0.5
U8A U16A C29G A40G A42G C46G A65U	≤ 0.5
U8A G18C C24A U32C G52C G56A	≤ 0.5
G9A C11A G44C	≤ 0.5
U8A C31G A42G G52C	≤ 0.5

Variant	yeast fitness
G9A C27U G41C	0.618
U8C C11U G18A A20U C22G C31G	≤ 0.5
G9A C29A A37G	0.513
G9A A36G G50C U64C	0.645
U8G C34G C55G C62A G68A	≤ 0.5
U8C C22G C60A	0.609
U8G A14U G39A C55G	≤ 0.5
G9A A15C G58C	0.581
U8C A14U	0.805
G9A C31A U47A	≤ 0.5
U8A U16G C30U C33G A37C A43G	≤ 0.5
G9A A40G U64C	0.722
U8C C30G C31G	0.58
U8A G18C G48C A65G	≤ 0.5
U8C C11A U54C	≤ 0.5
U8C G41C	0.88
G9A C27G C31U C46G G51C G52A	≤ 0.5
U8C A37G G50A A69U	≤ 0.5
G9A C33U U47C	≤ 0.5
U8C C31U C46A C49A	≤ 0.5
U8C U28G A40U	0.588
G9A C24U A40U G68C	≤ 0.5
G9A C11A A20U G23A G51A	≤ 0.5
G9A C30U G44A	0.615

Variant	yeast fitness
G9A C22U C30G C61U	≤ 0.5
G9A A36U C46U	≤ 0.5
U8C G12C	0.853
U8C C22G C49U A69U	0.573
G9A A14C U35C	≤ 0.5
G9A C29U A65U	≤ 0.5
G9A C30U A57G	≤ 0.5
U8G A14G G25A A36G A42U G68C	≤ 0.5
G9A C30G C31G A43G A65G	≤ 0.5
G9A C34G G38C	≤ 0.5
U8C G10A G67C	0.592
G9A C11G U19C C55A	≤ 0.5
G9A C27G A40G G52A	≤ 0.5
U8G A42U A43C	0.51
U8G A14U G50A A57U A70G	≤ 0.5
G9A C22A C33G U35A C55U	≤ 0.5
U8C A14C G18A C31U	≤ 0.5
U8C C27A U47A G56C A69C	≤ 0.5
U8C A21U C34A A40C G67A	≤ 0.5
G9A A14C C22G U54C C66U	≤ 0.5
U8C U16C A20C C24G C55A	0.729
G9A A15U U59A A65C	0.654
U8G G17A C24G	≤ 0.5
U8G C30U C31G C66G	≤ 0.5

Variant	yeast fitness
G9A A15U C33G G39A C62A	≤ 0.5
U8A C34U G67A A69G	0.568
U8C C34G G48C U59C C60A A65G	≤ 0.5
G9A C11U C29U A65U	≤ 0.5
U8C A40G A43C	0.732
U8A U54A C55U G68A A69U	0.507
U8G U16C A21U C22A U28G	≤ 0.5
G9A A45U A70U	1.01
G9A C29U U32A A43U	0.604
U8A G12A A14C C31A G41C C49A G56A	0.563
U8C U19C	0.978
U8G C27A	0.564
U8A G10A A69U	0.542
U8A C31G A57C C61U	0.506
U8A G10U C22U A37G	0.511
U8C C11U C29A	≤ 0.5
G9A C27G U35A	≤ 0.5
U8A U26C G38A	≤ 0.5
G9A C30U C33A A36U A43U U54C G56A	0.626
U8A G18A C30A U32A U35A G67A	≤ 0.5
U8C C46U G51C	≤ 0.5
U8G G18A G50C A65U	0.513
U8C A14C C24G G68A	≤ 0.5
U8A C31G C34U C55U G58A C61U	≤ 0.5

Variant	yeast fitness
U8G C24U C29G C31A A45G C61U A65C G67A G68A	≤ 0.5
U8C A36U G50C	≤ 0.5
U8C G39C G68A	≤ 0.5
U8G U13G G23C A40C G63A	≤ 0.5
G9A C11A A40U G48C C55U C61G	≤ 0.5
U8A G12A C33U A65U	0.562
G9A A14U A21U A69C	0.755
U8A G10C C29A A40U C55G	0.533
G9A C46A C55U	0.543
U8C G18A G23C C31G G38C G41A	0.635
U8C G12C C61A G67A	≤ 0.5
U8C C22A A42U U54C C66G	≤ 0.5
G9A C22G A36U	0.666
U8G C24G G41A A65G	≤ 0.5
U8G C49U	0.668
U8C G10C G23C C29G G51A	0.72
G9A C34A G58A	0.667
U8G C29G A40U C61U A69C	0.648
U8C C22A A36C C55G A65G C66G	≤ 0.5
U8G A20U A36G	0.635
U8C C49G	1.01
U8A G12A A14C C60U G67C	≤ 0.5
U8C A21U U32A C55G	0.517
